Ecoli WT expand: growth inhibitors of wild-type E. coli, primary screen, strain BW25113, expanded library, OD600 | OD600 absorbance | growth inhibition, % at 100 µM | 98,000 tested, 0.15% active;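 active = growth inhibition above about 50% at one test dose, limit read from the data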;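 note: growth measured after 20 h incubation at 37 °C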
Ecoli tolC: growth inhibitors of E. coli tolC mutant, primary screen, strain BW25113 ΔtolC::kan, 384-well. OD615. growth inhibition, % at 10 µM (by protocol). 65,000 tested, 2.2% active;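 active = growth inhibition at or above a cutoff equal to the mean over every tested compound plus 3 SD, cut at about 60% in these data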;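 note: growth measured after 20 h incubation at 37 °C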
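Assay system: tolC-deleted E. coli BW25113. Medium: kanamycin-containing LB broth (50 µg/mL). Dosing: 10 µM final, single dose. Timing: bacterial growth with compound for 20 h at 37 °C. Detection: A615 absorbance measurement. Read-out basis: growth inhibition in percent.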
PostGolgi yeast: phenotypic screen on post-Golgi transport, primary screen; post-Golgi transport phenotypic cell assay; inhibition, % at 10 µM; 98,000 tested, 0.9% active; AID 739, 2007;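 note: yeast cells grown in 1536-well plates; yeast grown about 18 h at 30C before absorbance read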
DAT uptake mod: changed hDAT dopamine uptake under cocaine IC80, either direction, primary screen, cocaine antagonist project, cell-based, LLC-PK1 hDAT, [14C]-dopamine uptake, MLSMR | Sodium-dependent dopamine transporter (Homo sapiens), Q01959 | LLC-PK1 hDAT cells, [14C]-dopamine uptake with cocaine IC80; actives deviate in either direction | B-score at 10 µM | 110,000 tested, 1.3% active | AID 449768, 2010;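 active = Z score or B-score, a plate-position-corrected score, falls beyond the plate's 99.7% confidence bounds, in either direction; inactive = both scores lie inside the 99.7% bounds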;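 note: scored against the spread of the other compound wells on the same plate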
D1 mod: D1 CRE-luciferase signal change, two-sided – cell-based, HEK293 D1, dopamine EC30, D1 allosteric modulator project, primary screen; B-score at 10 µM; D(1A) dopamine receptor (Homo sapiens), P21728; AID 641, 2007; 58,000 tested, 5.9% active; dopamine EC30 potentiation; actives deviate in either direction;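 active = luminescence count or its row- and column-corrected plate score outside the 99.7% band of the plate's sample wells, on either side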
Target sequence (P21728 whole entry, looked up): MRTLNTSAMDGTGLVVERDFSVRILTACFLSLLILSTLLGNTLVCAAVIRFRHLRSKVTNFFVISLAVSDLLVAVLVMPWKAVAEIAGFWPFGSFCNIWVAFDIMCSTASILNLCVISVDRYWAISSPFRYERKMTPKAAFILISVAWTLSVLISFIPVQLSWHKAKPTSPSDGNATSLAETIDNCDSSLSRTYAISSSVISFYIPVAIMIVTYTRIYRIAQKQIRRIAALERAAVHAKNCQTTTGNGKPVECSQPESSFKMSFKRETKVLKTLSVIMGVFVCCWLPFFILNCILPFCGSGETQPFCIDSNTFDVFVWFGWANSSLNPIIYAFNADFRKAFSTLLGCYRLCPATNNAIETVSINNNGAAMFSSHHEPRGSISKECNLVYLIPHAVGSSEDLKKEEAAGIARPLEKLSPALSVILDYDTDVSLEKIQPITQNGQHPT
PostGolgi ctrl: growth inhibition of yeast control strain, primary screen, counter-screen for post-Golgi transport modulator project; inhibition, % at 10 µM; 98,000 tested, 5% active; efflux-deficient yeast background strain, growth absorbance A615, 16 h
The depositor's hits bear a star; . = not tested or not shown. An excerpt weighted towards active compounds, which were near 9.3% of everything screened. Cut-off read from the data, not from the text of the source, unless noted: active = inhibition above about 30%; inactive = the rest.

SMILES	Ecoli WT expand	Ecoli tolC	PostGolgi yeast	DAT uptake mod	D1 mod	PostGolgi ctrl
CN(C)CCN1CCc2ccccc21	2	.	6	-0.85	.	6
O=C(Nc1ccc2c(c1)OCO2)Nc1ccc(Cl)cc1Cl	-8	.	-6	-0.62	.	5
CCc1cc2c(=O)n(CC)c(SC(C)C(=O)Nc3c(C)n(C)n(-c4ccccc4)c3=O)nc2s1 (configuration not stated)	-1	.	0	0.53	.	4
CNC(=O)c1[nH]cnc1C(=O)N[C@@H](C)C(=O)OCc1ccccc1	.	.	.	2.4*	.	.
COc1ccc(Cn2nnnc2C(c2ccc(N(C)C)cc2)N2CCC(C)CC2)cc1 (configuration not stated)	7	10	-4	2*	0.73	-5
C=C(C)c1cccc(C(C)(C)NC(=O)Nc2ncccn2)c1	8	-12	3	0.73	-0.93	57*
Cc1ccc(Cl)cc1NC(=O)CC(O)(C(F)(F)F)C(F)(F)F	31	99*	9	-2.4	-4.2*	28
CCn1c(-c2cc3c(C(F)(F)F)nn(C)c3s2)n[nH]c1=S	-5	.	4	-1.3	.	41*
CCc1n[nH]c2c1/C(=N\O)CC(C)(C)C2	5	-2	98*	0.88	1.2	2
CCOC(=O)c1snc(C(=O)NC2CCCCC2)c1N	10	10	-6	-0.041	0.38	6
O=C(CN(Cc1ccccc1)C(=O)c1cc2c(s1)CCC2)NCc1cccs1	-14	.	1	1.3	.	35*
CCN1/C(=C/c2ccc3cccc(C)c3[n+]2CC)Sc2ccccc21	72*	.	1	-1.4	.	98*
CC1CCCCN1c1nnc(NC(=O)c2cc(-c3ccc(Br)cc3)on2)s1 (configuration not stated)	-15	.	3	1.2	.	46*
CCn1nc(C(=O)OC(C(=O)c2c[nH]c3ccccc23)c2ccccc2)c2ccccc2c1=O (configuration not stated)	-3	.	-5	1.3	.	2
COc1ccc(NC(=S)Nc2cc(-c3ccccc3)[nH]n2)cc1Cl	4	.	-8	-1.4	.	30*
COc1ccc(/C=C/C(=O)CC(O)(c2ccccc2)C(F)(F)F)cc1 (configuration not stated)	.	.	.	-0.39	.	.
Clc1ccc(-c2nnc3sc(-c4ccc(Br)o4)nn23)c(Cl)c1	-5	-7	-8	.	-0.42	26
COc1ccc(C)cc1NS(=O)(=O)c1ccc(NS(=O)(=O)c2ccc(NC(C)=O)cc2)cc1	4	16	3	3.9*	0.3	2
c1ccc2c(c1)ncn2CCCCOc1ccc2c(c1)CCC2	21	.	4	1.2	.	37*
CCC(=O)Nc1ccc(N2CCN(C(=O)c3ccccc3C)CC2)cc1	0	-22	4	-0.76	-0.61	6
CCC(C)(C)n1nnnc1C(c1cccnc1)N1CCN(c2cccc(C(F)(F)F)c2)CC1 (configuration not stated)	-8	.	86*	0.47	.	96*
CCC(=O)Nc1c(-c2ccc(OC)cc2)c(=O)c2ccccc2n1C	-5	-15	10	-9.1*	0.47	5
O=c1cc(CN2CCN(Cc3ccccc3)CC2)c2cc(Cl)ccc2o1	3	13	1	-0.53	-4.2*	-1
Cc1ccc(S(=O)(=O)NC(=O)c2cc(C)n(CCCN3CCOCC3)c2C)cc1	6	-5	12	.	-2.4*	13
CCCc1nc(-c2cc3ccc(C)cc3[nH]c2=O)no1	-14	-2	2	-0.17	-0.69	0
SMILES	Ecoli WT expand	Ecoli tolC	PostGolgi yeast	DAT uptake mod	D1 mod	PostGolgi ctrl
Cc1sc(NC(=O)c2ccccc2)c(C(=O)NCCN(C)C)c1C	6	.	-4	-1.3	.	-5
Cc1cccnc1NC(=O)c1c(O)c2cccc3c2n(c1=O)CCC3	-3	70*	7	1.8	-0.22	22
Cc1ccc(-c2nc3cc(NS(=O)(=O)c4ccc(C)cc4)ccc3o2)cc1	-13	.	14	0.1	.	59*
Cc1cccc(Nc2nnc(-c3ccc(C(=O)N4C[C@H]5C[C@H](C4)c4cccc(=O)n4C5)cc3)c3ccccc23)c1	0	.	2	1.8*	.	16
CN(c1cccc(NC(=O)Nc2cccc(Cl)c2)c1)S(C)(=O)=O	29	61*	7	0.82	-2.8	-1
CCOc1ccc2[nH]c(=O)c(CN(Cc3cccs3)C(CC)c3nnnn3C(C)(C)CC)cc2c1 (configuration not stated)	-16	38	6	0.35	2.1	37*
CCOc1ccc2nc(NCCNC(=O)Nc3ccccc3)c(C#N)cc2c1	-6	9	-1	0.099	0.22	-1
COC(=O)c1ccc(N2C(=O)CC(NCc3ccccc3)C2=O)cc1 (configuration not stated)	-1	-17	20	0.9	0.16	2
COc1ccc(CC(=O)Nc2cccc(-c3nnc(-c4ccccc4)o3)c2)cc1OC	-1	10	4	2.7*	-2.3	22
O=C(CSC1=NCCS1)Nc1ccnc2ccccc12	4	6	-4	-0.23	-2.6	-4
O=C(NCc1ccccc1)C(c1ccncc1)N(C(=O)c1csnn1)C1CC1 (configuration not stated)	-5	.	-6	.	.	17
CCCN1c2cccc3cccc(c23)S1(=O)=O	0	26	-2	-0.016	0.0094	9
Cc1c(N2C(=O)/C(=C\c3cccc4ccccc34)SC2=S)c(=O)n(-c2ccccc2)n1C	-8	.	-2	-0.59	.	54*
O=C(NC1CC1)c1cc(-c2ccccn2)nc2ccccc12	2	.	1	0.0051	.	34*
CCN(CC)c1ccc(N2C(=O)/C(=C/c3cccnc3)SC2=S)cc1	-18	.	9	-0.19	.	2
Cc1cc(C)c(C#N)c(SCS(=O)Cc2ccc(Cl)cc2)n1 (configuration not stated)	-15	49	9	0.046	1.2	38*
O=C(O)C1CCCN1C(=O)Oc1ccccc1 (configuration not stated)	-8	-24	2	-0.24	-2.6*	7
CCOc1cc(/C=C2\SC(=S)N(Nc3ccccc3)C2=O)ccc1O	-12	.	9	.	.	61*
CC(=O)NCCn1c(SCC#N)nc2ccccc2c1=O	8	-17	-5	-1.1	-0.15	4
O=C(CSc1nnc(Cc2ccccc2)o1)N1CCCc2ccccc21	-1	24	-3	2.6*	-0.58	12
COc1cc([N+](=O)[O-])ccc1NC(=O)CCCOc1cccc(C)c1	-25	.	-11	-0.17	.	17
CCOC(=O)C(CCSC)Nc1nc(Cl)nc(Nc2ccc(Cl)cc2)n1 (configuration not stated)	.	.	.	-0.093	.	.
Cn1cccc1CNC(=O)Nc1ccc(Cl)cc1	8	14	14	-1.3	-0.76	38*

Assay outcomes (PubChem BioAssay)
